The list is not random: actives were taken first. Their share in the collection is about 2.6%.
Rin1 Abl inh: inhibitors of Rin1-Abl protein binding, primary screen, biochemical, TR-FRET; actives 0.4% (n = 360,000); Tyrosine-protein kinase ABL1 (Homo sapiens) + Ras and Rab interactor 1 (Homo sapiens), …; inhibition, % at 7.35 µM; AID 588664, 2011; in the data active = inhibition above about 5%, passing the limit was not always enough
Myeloid diff MLP: induction of myeloid progenitor differentiation, primary screen, cell-based, flow cytometry, MLPCN library | ER-HoxA9 myeloid progenitors, lysozyme-GFP differentiation | calls only at 10 µM | actives 1% (n = 360,000) | AID 624256, 2012;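 active = normalized GFP-positive differentiation at or above the plate's own cutoff, the solvent-only control mean plus 3 SD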;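 also: cells exposed to compound for four days before flow analysis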
SKN-1 inh: suppressors of acrylamide-induced Pgst-4::GFP reporter in worms, primary screen, SKN-1 inhibitor project, whole organism, uHTS, GFP/RFP fluorescence ratio, strain VP596; C. elegans VP596 Pgst-4::GFP/RFP ratio, 24 h; actives 0.49% (n = 360,000); inhibition, % at 21.8 µM;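 active = interference check ratio from 0.5 to 1.5 plus GFP to RFP signal ratio inhibition reaching or exceeding a fixed threshold, cut at about 30% in these data, passing the limit was not always enough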
Rce1 inh: yeast Rce1p protease inhibitors, primary screen, biochemical, fluorescence, cell-free homogeneous; actives 0.27% (n = 290,000); calls only; yeast membranes, quenched prenylated peptide cleavage fluorescence;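 active = fall in fluorescence gain of 50% or more versus controls, with final raw signal at or below 3038400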;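 also: plate controls were neutral control wells for no effect and wells lacking membranes for full effect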
T cell HTS: modulators of CD8 T cell-vesicle binding, primary screen, mouse 2C CD8+ T cells, flow cytometry; 2C CD8+ T cell-vesicle binding; stronger effect = lower value; response (vesicle binding), % at 7 µM; actives 0.068% (n = 330,000);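 active = response, share of CD8 T cells binding vesicles, and their 90th percentile fluorescence all below set limits, cut at about 80% in these data, passing the limit was not always enough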;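 also: values below 100% mean blocked vesicle binding to the CD8+ T cells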
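Material: murine 2C transgenic CD8+ T lymphocytes / Also added: QL9-peptide-loaded Drosophila micro-vesicles bearing Ld, ICAM-1 and B7-1 / Schedule: binding step 1.5 h, 37 °C, antibody labelling 20 min, ice / Signal: flow cytometry, PE anti-B7-1 (FL2) versus Alexa647 anti-CD8 (FL8), PFA-fixed / Evaluation: percent CD8+ FL2 mean versus row control / Benchmarks: naked versus QL9-loaded vesicles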
GRK2 aptamer HTS: compounds blocking aptamer binding on GRK2 – biochemical, human GRK2, bead flow cytometry, HTS, primary screen; FAM-aptamer displacement from GRK2; Beta-adrenergic receptor kinase 1 (Homo sapiens), P25098; actives 0.59% (n = 330,000); inhibition of aptamer binding, % at 10 µM;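 active = inhibition of aptamer binding above 40%, roughly 3 SD of noise, on plates passing a quality check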;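 also: median bead fluorescence of bound FAM aptamer so fluorescent compounds give negative values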
Target sequence (P25098 whole entry, looked up): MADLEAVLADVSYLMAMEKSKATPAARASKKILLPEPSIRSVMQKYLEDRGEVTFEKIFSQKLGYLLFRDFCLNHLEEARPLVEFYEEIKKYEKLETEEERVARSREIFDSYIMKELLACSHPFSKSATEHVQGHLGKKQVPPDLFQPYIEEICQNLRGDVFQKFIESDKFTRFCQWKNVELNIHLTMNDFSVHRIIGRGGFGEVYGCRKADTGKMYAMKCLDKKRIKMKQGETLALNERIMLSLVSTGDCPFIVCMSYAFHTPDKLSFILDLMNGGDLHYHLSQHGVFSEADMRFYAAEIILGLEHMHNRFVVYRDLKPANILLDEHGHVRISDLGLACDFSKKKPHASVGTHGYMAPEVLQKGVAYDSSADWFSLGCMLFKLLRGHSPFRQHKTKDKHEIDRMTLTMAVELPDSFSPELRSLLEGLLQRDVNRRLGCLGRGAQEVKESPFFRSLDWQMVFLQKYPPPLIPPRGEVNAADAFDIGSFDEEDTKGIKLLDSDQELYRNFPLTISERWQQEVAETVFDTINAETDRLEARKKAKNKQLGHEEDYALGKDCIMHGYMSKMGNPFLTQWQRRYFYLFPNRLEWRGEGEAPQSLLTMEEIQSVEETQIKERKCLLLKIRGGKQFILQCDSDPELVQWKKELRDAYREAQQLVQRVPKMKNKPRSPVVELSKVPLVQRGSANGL
Myeloid diff CP1: inducers of myeloid progenitor differentiation, confirmation, cell-based, GFP/Mac1 flow cytometry, cherry pick 01 | shares compounds with Myeloid diff MLP | ER-HoxA9 myeloid progenitors, GFP/Mac1 double-positive flow | calls only | actives 2% (n = 2,300) | AID 651706, 2012;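 active = share of green or green-and-red cells above 9 and 9% in run 1 or 4 and 3% in run 2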
GFP autofluor: compound fluorescence in myeloid differentiation counter-screen; AID 651707; shares compounds with Myeloid diff MLP; ER-HoxA9 myeloid progenitors, no estrogen, GFP autofluorescence flow cytometry; vehicle wells 0%, positive control 100%; fluorescence response, % (no concentration beside the values); actives 7.4% (n = 2,300);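 active = over 5% cells positive for green fluorescent reporter, or over 2% positive for both it and APC stain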;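 also: range taken on the double positive population between DMSO and positive control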
An asterisk follows results filed as active; i = inactive; x = not tested or not shown; + = active, no number.

SMILES | Rin1 Abl inh | Myeloid diff MLP | SKN-1 inh | Rce1 inh | T cell HTS | GRK2 aptamer HTS | Myeloid diff CP1 | GFP autofluor
NC(=O)CC(NC(=O)Cc1ccc(Cl)cc1)c1ccc(NC2CCCC2)c([N+](=O)[O-])c1 (centres undefined) | -2 | i | 6 | i | 405 | 0 | x | x
N#Cc1ccccc1OCc1cn(CC(=O)c2ccc(O)cc2)nn1 | 0 | i | 4 | x | x | x | x | x
CCOc1ccccc1C(=O)OCC(=O)Nc1ncc(C(F)(F)F)cc1Cl | -2 | i | -3 | i | 259 | 0 | x | x
CC(=O)c1c(C)[nH]c(C(=O)OCC(=O)NCc2ccc(Cl)cc2)c1C | 6 | i | 4 | x | 217 | 1 | x | x
Cn1c(-c2cccs2)[n+](C)c2ccccc21 | 3 | i | -1 | i | 948 | 1 | i | 0
Cc1nc(C)c(/C(O)=C/c2nc3ccccc3oc2=O)s1 | 2 | + | -5 | i | 312 | 2 | i | 0
COC(=O)C1=CO[C@@H](OC2OC(CO)C(O)C(O)C2O)[C@@H]2[C@@H](C)[C@@H](O)C[C@H]12 (some centres undefined) | 1 | i | 3 | i | 426 | 0 | x | x
O=C1/C(=C\c2ccco2)SC(=S)N1Cc1ccccc1 | 0 | i | -1 | i | 157 | 6 | i | 1
Cc1ccc(NC(=O)c2ccnc(C(C)(C)C)c2)cc1 | 0 | i | 8 | i | 125 | 0 | i | 0
Cc1ccc(C=Nc2ccc(N(C)C)cc2)o1 | -1 | i | 12 | i | 397 | 10 | i | 0
CNC(=O)C[C@H]1C(=O)N(c2ccc(Br)cc2)C[C@@H]1CSC | -3 | i | 3 | x | x | x | x | x
CCOC(=O)c1ccc(NC(=O)C(CC)(CC)C(=O)OCC)cc1 | 5 | i | -14 | i | 313 | 1 | i | 0
COc1ccc(C(C)(NC(C)=O)c2nc(-c3ccc(F)c(Cl)c3)cs2)cc1 (centres undefined) | 0 | i | 3 | x | x | x | x | x
O=C(O)CCC(=O)NNC(=O)c1ccc(-c2ccccc2)cc1 | -3 | i | -6 | i | 128 | 0 | i | 2
Cc1cccc(CN2CCN(C3CN(Cc4cn(Cc5ccc(Cl)cc5)nn4)S(=O)(=O)C3)CC2)c1 (centres undefined) | x | i | -11 | x | x | x | x | x
Cn1nccc1-c1coc2c(C(=O)NCc3ccccc3)cccc12 | -3 | i | -1 | x | x | x | x | x
O=C(NCc1ccc2c(c1)OCO2)C1CCN(c2ncccn2)CC1 | -1 | i | -8 | i | 481 | 0 | i | 1
Cc1ccccc1S(=O)(=O)NC(=O)C1(C)CCN1C(=O)CC(c1ccccc1)c1ccccc1 (centres undefined) | -6 | i | -7 | x | x | x | x | x
O=[N+]([O-])c1cccc(-c2nc(-c3ccncc3)no2)c1 | -3 | + | 18 | i | 219 | 1 | i | 2
Cc1c(N=C2NN=C(c3c[nH]c4ccccc34)CS2)c(=O)n(-c2ccccc2)n1C | 0 | + | -5 | i | 278 | 25 | i | 5
CN1CCN(c2cc3c(c4c2[nH]c2ccccc24)C(=O)CC(C)(C)C3)CC1 | -1 | i | -7 | i | 400 | 0 | i | 0
Cc1cc(C)n2c(NC3CCCC3)c(-c3cc4ccccc4o3)nc2n1 | x | i | 14 | x | x | x | i | 2
O=C(O)CN1C(=O)/C(=C\c2ccc(OC(=O)c3ccco3)cc2)SC1=S | 0 | i | 2 | i | 407 | 0 | x | x

Screening data from PubChem.
